Screens as filed in PubChem BioAssay.
N-glyco inh – N-linked glycosylation inhibition; reporter increase, % at 12.5 µM; D54 ERlucT glycosylation luciferase reporter, 24 h; percent of 100 nM tunicamycin response; 0.23% of 360,000 active; AID 588692;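 active = mean luciferase reporter signal, scaled so untreated is 0 and the glycosylation-blocking control 100, at or above a set limit in every replicate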;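 also: luciferase carries N-glycosylation sites so blocking glycosylation raises the light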
FN deposition inh – fibronectin deposition inhibition; AH1F fibroblasts, Alexa488-fibronectin deposition fluorescence, overnight; inhibition, % at 12.6 µM; 0.086% of 350,000 active;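 active = mean inhibition across replicates of 30% or more, regardless of how many single replicates reach that level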
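Assay system: AH1F fibroblasts assembling fluorescent fibronectin matrix; Amount: 10000 AH1F cells per well; Buffer or medium: DMEM, 2% serum; Probe or stimulus: Alexa488-fibronectin, 24 nM final in well; Doses: single compound dose, delivered by pin transfer; Incubation: 1 h adhesion, overnight exposure; Measured by: fluorescence 485/525 nm; Read-out: fibronectin deposition inhibition.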
RAD54 inh – RAD54 (human) branch migration inhibition. 0.14% of 360,000 active. RAD54 Holliday junction branch migration, FAM/BHQ fluorescence. inhibition, % at 10.4 µM;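 active = mean normalized replicate activity at least 40 and at least half of replicates scoring 40 or more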;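 also: inhibitors cause a drop in the FAM fluorescence signal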
NSD2 inh – blocks human histone methyltransferase NSD2 | NSD2 peptide methylation, AlphaScreen, 120 min | inhibition, % at 12.5 µM | 0.54% of 310,000 active; in the data active = inhibition above about 50%
RAD52 inh – blocks human RAD52 DNA annealing; P43351; inhibition, % at 18.7 µM; recombinant RAD52 DNA annealing, FRET fluorescence; 0.46% of 360,000 active;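 active = every replicate showing at least 50% inhibition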
AF4-AF9 inh – MLL-AF4/AF9 protein interaction inhibition; P42568; AlphaScreen, biotin-AF4 peptide binding to FLAG-AF9; inhibition, % at 10 µM; 0.47% of 350,000 active;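 active = every replicate reaching a set inhibition limit, whatever the replicate mean, cut at about 25% in these data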
Target sequence (P42568 whole entry, looked up): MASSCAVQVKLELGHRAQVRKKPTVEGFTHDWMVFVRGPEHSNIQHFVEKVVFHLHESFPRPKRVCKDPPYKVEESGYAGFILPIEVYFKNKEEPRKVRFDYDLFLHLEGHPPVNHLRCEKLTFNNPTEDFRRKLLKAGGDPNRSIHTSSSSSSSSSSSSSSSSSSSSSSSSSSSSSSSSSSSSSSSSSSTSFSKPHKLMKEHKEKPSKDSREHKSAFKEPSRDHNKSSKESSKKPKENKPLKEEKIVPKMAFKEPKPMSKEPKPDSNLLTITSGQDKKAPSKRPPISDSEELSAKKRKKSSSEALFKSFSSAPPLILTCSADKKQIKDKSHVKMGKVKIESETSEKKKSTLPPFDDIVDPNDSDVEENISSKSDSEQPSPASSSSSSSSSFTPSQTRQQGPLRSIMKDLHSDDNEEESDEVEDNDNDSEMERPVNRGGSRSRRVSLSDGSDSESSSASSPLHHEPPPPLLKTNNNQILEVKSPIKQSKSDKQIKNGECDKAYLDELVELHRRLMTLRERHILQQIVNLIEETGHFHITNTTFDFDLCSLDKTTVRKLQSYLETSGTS
AlphaScreen art – AlphaScreen assay artifact in NSD2 counter-screen | shares compounds with NSD2 inh | AC35, µM (doses to about 10 µM) | AID 1053174 | 9.4% of 1,500 active | AlphaScreen artifact counterscreen, preloaded methylated H4 peptide; call rule not given here
Large screens that a line does not name were inactive (follow-up assays come after a bar, where shown). Rows were chosen to be rich in hits. Some 1.2% of all compounds tested hit in one or more screens of this group.

COc1ccc(CCNC(=O)Nc2ccc3c(c2)c(=O)n(C)n3CC=C(C)C)cc1OC	NSD2 inh 52 | AlphaScreen art inactive
CCCC(CCC(=O)Nc1cccc([N+](=O)[O-])c1)C(=O)O (centres undefined)	NSD2 inh 83 | AlphaScreen art inactive
Cc1ncc(CO)c2c1Oc1nc(-c3ccccc3)nc(SCC(=O)N3CCCCC3)c1C2	none
Cc1ccc(S(=O)(=O)Nc2ccc3c(c2)C(=O)N([C@@H](C)CO)C[C@@H](C)[C@H](CN(C)Cc2ccccc2)OCCCC[C@@H](C)O3)cc1	none (no result: N-glyco inh, NSD2 inh, RAD52 inh, AF4-AF9 inh)
O=C(Nc1cc(Cl)ccc1N1CCOCC1)c1ccc(Br)o1	none (no result: FN deposition inh)
O=C1c2ccccc2-c2cccc(C(=O)N3CCCCC3)c21	none (no result: RAD54 inh, AF4-AF9 inh)
CCOc1cccc2sc(N(CCCN(C)C)C(=O)c3ccc(S(=O)(=O)N(C)Cc4ccccc4)cc3)nc12	none
CCCCn1c(SCC(=O)Nc2cc(C)on2)nc2cc(S(N)(=O)=O)ccc21	none
CCN1CCN(CCNC(=O)CCc2c(OC)nc3c(c(C)nn3-c3ccccc3)c2C)CC1	none (no result: N-glyco inh, FN deposition inh, RAD54 inh, RAD52 inh, AF4-AF9 inh)
O=C(NC1CCCCC1)c1ccc(S(=O)(=O)NCc2ccco2)cc1	NSD2 inh 55 (no result: FN deposition inh, RAD52 inh, AF4-AF9 inh) | AlphaScreen art inactive
CC(/C=N/n1c(-c2cccnc2)n[nH]c1=S)=C\c1ccco1	none
CCN(CC)S(=O)(=O)c1cccc(-c2nnc(SCCCC(=O)c3ccc(F)cc3)o2)c1	NSD2 inh 127 (no result: RAD52 inh, AF4-AF9 inh) | AlphaScreen art inactive
NC1=NC(=Nc2cccc(S(N)(=O)=O)c2)c2ccccc21	none
CC1CCC2C(C1)c1sc(=O)[nH]c1SC2(C)C (centres undefined)	NSD2 inh 111 (no result: RAD52 inh, AF4-AF9 inh) | AlphaScreen art inactive
O=C(CN1CCN(S(=O)(=O)c2ccc(Br)cc2)CC1)c1ccc(O)c(O)c1	NSD2 inh 79.7 | AlphaScreen art inactive
CCCCC(=O)OCc1cn(-c2ccc(Cl)cc2)nn1	NSD2 inh 121 (no result: FN deposition inh, RAD52 inh, AF4-AF9 inh) | AlphaScreen art inactive
Cc1nc(N)sc1-c1nnc(SCC(=O)Nc2ccccc2C(F)(F)F)n1C	NSD2 inh 125.4 (no result: FN deposition inh, RAD52 inh, AF4-AF9 inh) | AlphaScreen art inactive
Cc1noc(C)c1S(=O)(=O)Nc1ccc2c(c1)C(=O)N([C@@H](C)CO)C[C@H](C)[C@@H](CN(C)S(=O)(=O)c1ccc(Cl)cc1)OCCCC[C@@H](C)O2	none (no result: N-glyco inh, NSD2 inh)
C[C@H](O)C#Cc1cnc2c(c1)C(=O)N([C@H](C)CO)C[C@H](C)[C@H](CN(C)Cc1cccc(F)c1)O2	none (no result: N-glyco inh, NSD2 inh)
CC(=O)Nc1ccc(S(=O)(=O)NCCSCc2c(Cl)cccc2Cl)cc1	NSD2 inh 122.7 (no result: RAD52 inh, AF4-AF9 inh) | AlphaScreen art inactive
CCC(=O)N1CC2(C1)[C@H](c1ccc(-c3ccccc3C)cc1)[C@H](CO)N2C(C)=O	none (no result: N-glyco inh, RAD54 inh, NSD2 inh)
CNc1c(N)n(Cc2ccccc2)c(=O)[nH]c1=O	NSD2 inh 64.0 (no result: RAD52 inh, AF4-AF9 inh) | AlphaScreen art inactive
COC(=O)c1sc(S(=O)(=O)Nc2ccc(C)c(C)c2)c(C(=O)OC)c1C	NSD2 inh 50 (no result: RAD54 inh) | AlphaScreen art inactive
C[C@H](CO)N1C[C@H](C)[C@@H](CN(C)S(=O)(=O)c2ccc(F)cc2)OCCCC[C@H](C)Oc2ccc(NS(=O)(=O)c3cccs3)cc2C1=O	none (no result: N-glyco inh, FN deposition inh, NSD2 inh)
Nc1c(Br)cc(Br)c2c1[nH]c(=O)c1ccccc12	NSD2 inh 73.1 (no result: RAD54 inh) | AlphaScreen art inactive
CNC[C@@H]1Oc2ccc(NS(C)(=O)=O)cc2C(=O)N([C@H](C)CO)C[C@H]1C	none (no result: N-glyco inh, FN deposition inh, NSD2 inh)
CN(CC(=O)Nc1ccccc1Cl)C(=O)COC(=O)c1ccc([N+](=O)[O-])s1	NSD2 inh 78 | AlphaScreen art inactive
CC(=O)N1CCN(Cc2nc3cc(NC(=O)Cn4nc(C)c5ccccc5c4=O)ccc3n2C)CC1	NSD2 inh 59.9 (no result: RAD52 inh, AF4-AF9 inh) | AlphaScreen art inactive
O=C(COC(=O)c1ccc([N+](=O)[O-])s1)NCCc1ccccc1	NSD2 inh 58 (no result: FN deposition inh, AF4-AF9 inh) | AlphaScreen art inactive
CNC(=O)CSc1nc2c(c(=O)n(C)c(=O)n2C)n1Cc1ccc(C)cc1	none (no result: FN deposition inh)
COC(=O)c1cc(S(=O)(=O)N2CCOCC2)c(Cl)cc1N1CCOCC1	none (no result: FN deposition inh, RAD52 inh, AF4-AF9 inh)
COc1ccc(Cn2cnc3c(N)c(C)c(C)cc32)cc1	none (no result: RAD54 inh)
O=C(Cn1cnc2c(cnn2-c2ccccc2)c1=O)OCc1ccccc1	NSD2 inh 95 (no result: FN deposition inh, RAD54 inh, RAD52 inh, AF4-AF9 inh) | AlphaScreen art inactive
O=C1CN(C(=O)COC(=O)c2ccc([N+](=O)[O-])s2)c2ccccc2N1	NSD2 inh 60 (no result: FN deposition inh, RAD54 inh, RAD52 inh, AF4-AF9 inh) | AlphaScreen art inactive
C[C@H](CO)N1C[C@H](C)[C@@H](CN(C)C(=O)c2ccncc2)Oc2cc(C#CC3(O)CCCC3)ccc2S1(=O)=O	none (no result: N-glyco inh, NSD2 inh)
C/C(NCCc1ccccc1)=C1/CCOC1=O	NSD2 inh 65.0 | AlphaScreen art inactive
C=CCn1c(SCC(=O)c2ccc(O)c(O)c2)nnc1-c1cccc(C)c1	none (no result: NSD2 inh)
C=CCN(CC=C)Cc1cc(=O)oc2ccc3ccccc3c12	none (no result: NSD2 inh)
O=C(O)Cc1ccc(-n2cccc2)cc1	NSD2 inh 117 | AlphaScreen art inactive
FC(F)(F)c1nc(-c2cccnc2)ncc1-c1nnnn1-c1ccccc1	none (no result: RAD52 inh, AF4-AF9 inh)
CCc1nnc(NC(=O)COc2ccc3c(c2)OCO3)s1	NSD2 inh 99.9 (no result: RAD54 inh) | AlphaScreen art inactive
CO[C@H]1CN(C)C(=O)c2cc(NC(=O)CC(F)(F)F)ccc2OC[C@H](C)N(CCC(F)(F)F)C[C@@H]1C	none (no result: N-glyco inh, NSD2 inh)
Cc1noc(C)c1NC(=O)N(C)C[C@@H]1Oc2c(NC(=O)c3cnccn3)cccc2C(=O)N([C@H](C)CO)C[C@@H]1C	AF4-AF9 inh inconclusive (no result: N-glyco inh, NSD2 inh)
Cc1ccc(S(=O)(=O)NCC[C@H]2CC[C@H](NC(=O)c3cccc(F)c3)[C@@H](CO)O2)cc1	none (no result: N-glyco inh, FN deposition inh, NSD2 inh)
Cc1ccc(N2C(=O)N(CC(=O)Nc3cccc([N+](=O)[O-])c3C)C(=O)C2C)cc1 (centres undefined)	NSD2 inh 92 (no result: RAD54 inh) | AlphaScreen art inactive
Oc1cccc(NC(=S)N=Nc2c(O)[nH]c3ccc(Br)cc23)c1	NSD2 inh 67 | AlphaScreen art inactive
Cc1cc(/C=C\c2nc(O)c([N+](=O)[O-])c(=O)[nH]2)c(C)n1-c1ccccc1	NSD2 inh 62 (no result: RAD54 inh) | AlphaScreen art inactive
CC(C)NC(=O)Nc1ccc2c(c1)C(=O)N([C@H](C)CO)C[C@@H](C)[C@H](CN(C)C(=O)c1ccncc1)OCCCC[C@@H](C)O2	none (no result: N-glyco inh, NSD2 inh)
Cc1c([N+](=O)[O-])cc(N2C(=O)C=CC2=O)cc1[N+](=O)[O-]	NSD2 inh 55 (no result: FN deposition inh, AF4-AF9 inh) | AlphaScreen art inactive
COc1cccc2c1C(=N)c1c(O)c3c(c(O)c1C2=O)CC(O)(C(C)=O)CC3OC1CC(N)C(O)C(C)O1 (centres undefined)	NSD2 inh 56 (no result: FN deposition inh, RAD54 inh, RAD52 inh, AF4-AF9 inh) | AlphaScreen art 8.5µM
O=C(COC(=O)c1ccc([N+](=O)[O-])o1)NC1CCCC1	none (no result: FN deposition inh)
Cc1ncc(CO)c2c1Oc1nc(-c3ccccc3)nc(SCC(=O)N3CCOCC3)c1C2	NSD2 inh 79 | AlphaScreen art inactive
